From ChEMBL document CHEMBL3351592, “Marine spongian sesquiterpene phenols, dictyoceratin-C and smenospondiol, display hypoxia-selective growth inhibition against cancer cells” (2014)
Activity calls are given as the source filed them. The rule behind the calls is not given here.

Experiments:
[1] = tested on: DU-145; assay: Antiproliferative activity against human DU145 cells assessed as growth inhibition under hypoxic condition at 1 to 30 uM after 24 hrs by MTT assay; format: functional, cell-based
[2] = tested on: DU-145; assay: Inhibition of hypoxia-induced accumulation of HIF-1alpha in human DU145 cells at 10 to 30 uM after 24 hrs by Western blotting analysis; format: functional, cell-based
Summary of the method: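 DU145 cells at 40% confluence pre-incubated 12 h normoxic (5% CO2, 37 °C) or hypoxic (94% N2, 5% CO2, 1% O2). Then treated 24 h under the same condition. Cells rinsed in ice-cold PBS and lysed in Tris-HCl pH 7.5 buffer with EDTA, PMSF, NaF, vanadate, SDS and protease/phosphatase inhibitors. Lysates run on SDS-PAGE and blotted with anti-HIF-1α and anti-β-actin. ECL detection.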

[3] = tested on: DU-145; assay: Antiproliferative activity against human DU145 cells assessed as growth inhibition under hypoxic condition at 30 uM after 24 hrs by MTT assay; format: functional, cell-based
Summary of the method: (§1)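 DU145 cells in RPMI 1640 with 10% heat-inactivated FBS, seeded at 1×10^4 cells/well, settled 4 h at 37 °C in 5% CO2. Then held 12 h either normoxic or hypoxic (94% N2, 5% CO2, 1% O2). Compound added and incubated a further 24 h under the same condition. Read by MTT; inhibition expressed as % of parallel negative controls. Mean ± SD of 3 experiments in triplicate.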

[4] = tested on: DU-145; assay: Antiproliferative activity against human DU145 cells assessed as growth inhibition under hypoxic condition after 24 hrs by MTT assay; format: functional, cell-based; summary of the method: as §1
[5] = tested on: DU-145; assay: Inhibition of hypoxia-induced of VEGF production in human DU145 cells at 10 to 30 uM after 24 hrs by Western blotting analysis; format: functional, cell-based
Summary of the method: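 DU145 cells at 40% confluence pre-incubated 12 h normoxic or hypoxic (1% O2), then treated 24 h. Medium incubated 12 h at 4 °C with anti-VEGF antibody, then with protein G agarose for 2 h at 4 °C. Beads washed 4 times in lysis buffer and boiled 5 min in SDS sample buffer. Run on SDS-PAGE, Western blotted, ECL detection.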

[6] = tested on: DU-145; assay: Antiproliferative activity against human DU145 cells assessed as maximal growth inhibition under hypoxic condition at 10 uM after 24 hrs by MTT assay; format: functional; details: DU-145, 24 h; summary of the method: as §1
[7] = tested on: DU-145; assay: Antiproliferative activity against human DU145 cells assessed as growth inhibition under normoxic condition at 30 uM after 24 hrs by MTT assay; format: functional, cell-based; summary of the method: as §1

With `C=C1CCC[C@H]2[C@](C)(CC3=C(O)C(=O)C=C(NCC(C)C)C3=O)[C@@H](C)CC[C@]12C` the inhibition [1] was “inactive”.

With `C=C1CCC[C@H]2[C@](C)(Cc3cc(C(=O)OC)ccc3O)[C@@H](C)CC[C@]12C` the inhibition [2] was “Active”, the inhibition [3] was “Active” and the inhibition [4] was “Dose-dependent effect”. For the same compound, the inhibition [5] was “Active”, the inhibition at 10 µM [6] was 43% and the inhibition [7] was “Active”.

With `C=C1CCC[C@H]2[C@](C)(CC3=C(O)C(=O)C=C(NCC(C)C)C3=O)[C@@H](C)CC[C@@]12C` the inhibition [1] was “inactive”.

In the case of `C=C1CCC[C@H]2[C@](C)(CC3=C(O)C(=O)C=C(OC)C3=O)[C@@H](C)CC[C@]12C`, the inhibition [1] is reported as “inactive”.

With `CC1=CCC[C@H]2[C@@H](C)[C@@](C)(CC3=C(O)C(=O)C=C(N)C3=O)CC[C@]12C` the inhibition [2] was “inactive”, the inhibition [5] was “inactive” and the inhibition [1] was “inactive”.

`C=C1CCC[C@H]2[C@](C)(CC3=C(O)C(=O)C=C(NCCc4ccccc4)C3=O)[C@@H](C)CC[C@@]12C` was tested, and the inhibition [1] was “inactive”.

In the case of `COC1=CC(=O)C(O)=C(C[C@@]2(C)CC[C@]3(C)C(C)=CCC[C@H]3[C@H]2C)C1=O`, the inhibition [1] is reported as “inactive”.

For `C=C1CCC[C@H]2[C@](C)(Cc3cc(C(=O)OC)cc(O)c3O)[C@@H](C)CC[C@]12C`, the inhibition [4] was “Dose-dependent effect”.
